# “Also recorded” adds a separate entry of the source. Structures can show the parent of a compound that is named as a salt.
# How the values were obtained:
# [1] = molecular target: T1, HAT domain (1195-1673) of human p300 (Homo sapiens, UniProt Q09472); test: p300 HAT inhibition assay; type: biochemical; settings: for inhibitory activity against p300 HAT (in words): initial screen at 10 μM; for inhibition at 10 µM: read-out: inhibition of p300 HAT at 10 μM
# T1 sequence (Q09472 1195-1673): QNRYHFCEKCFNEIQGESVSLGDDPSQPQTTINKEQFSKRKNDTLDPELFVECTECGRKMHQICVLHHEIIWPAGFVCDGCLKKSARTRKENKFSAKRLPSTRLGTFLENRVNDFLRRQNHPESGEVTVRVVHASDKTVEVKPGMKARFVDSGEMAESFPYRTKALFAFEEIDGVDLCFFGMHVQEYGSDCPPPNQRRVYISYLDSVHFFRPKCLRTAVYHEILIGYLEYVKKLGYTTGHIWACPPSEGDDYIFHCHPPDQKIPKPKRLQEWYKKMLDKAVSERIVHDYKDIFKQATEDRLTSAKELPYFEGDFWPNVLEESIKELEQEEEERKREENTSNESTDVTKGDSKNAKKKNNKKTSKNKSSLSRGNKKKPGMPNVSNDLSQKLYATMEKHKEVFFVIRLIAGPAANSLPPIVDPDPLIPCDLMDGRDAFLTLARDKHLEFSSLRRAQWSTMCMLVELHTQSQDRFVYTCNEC
# LSD1 [2] = molecular target: T2, LSD1 (Homo sapiens, UniProt O60341); settings: read-out: IC50 against LSD1; cited from earlier work
# [3] = molecular target: T3, binding between p300 HAT and histone H4 (Homo sapiens, UniProt Q09472); test: ALPHA assay of p300 HAT-histone H4 peptide binding
# T3 sequence (Q09472 1195-1673): T1 sequence (Q09472 1195-1673)
# Kasumi-1 leukemia cells = test: Western blot of cellular histone H3 lysine acetylation; type: cell-based, human; settings: Kasumi-1 cells, 12h, 5 and 10 μM
# How it was run: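 Kasumi-1 cells (10⁶ per well) were exposed to test compound at various concentrations for 12 h. Total histones were extracted with a kit, and 2 μg protein was resolved by SDS-PAGE and transferred to PVDF. Blots were probed with antibodies to H3K9Ac, H3K18Ac, H3K27Ac and total H3, then an anti-rabbit IgG secondary.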
# MCF-7 = settings: read-out: Antiproliferative activity EC50; cited from earlier work
# PANC-1 = settings: read-out: Antiproliferative activity EC50; cited from earlier work
# MDA-PANC-28 = settings: read-out: Antiproliferative activity EC50; cited from earlier work
# PCAF = PCAF (Homo sapiens, UniProt Q92831); test: PCAF HAT inhibition assay; type: biochemical
# Chain of PCAF (Q92831 whole entry): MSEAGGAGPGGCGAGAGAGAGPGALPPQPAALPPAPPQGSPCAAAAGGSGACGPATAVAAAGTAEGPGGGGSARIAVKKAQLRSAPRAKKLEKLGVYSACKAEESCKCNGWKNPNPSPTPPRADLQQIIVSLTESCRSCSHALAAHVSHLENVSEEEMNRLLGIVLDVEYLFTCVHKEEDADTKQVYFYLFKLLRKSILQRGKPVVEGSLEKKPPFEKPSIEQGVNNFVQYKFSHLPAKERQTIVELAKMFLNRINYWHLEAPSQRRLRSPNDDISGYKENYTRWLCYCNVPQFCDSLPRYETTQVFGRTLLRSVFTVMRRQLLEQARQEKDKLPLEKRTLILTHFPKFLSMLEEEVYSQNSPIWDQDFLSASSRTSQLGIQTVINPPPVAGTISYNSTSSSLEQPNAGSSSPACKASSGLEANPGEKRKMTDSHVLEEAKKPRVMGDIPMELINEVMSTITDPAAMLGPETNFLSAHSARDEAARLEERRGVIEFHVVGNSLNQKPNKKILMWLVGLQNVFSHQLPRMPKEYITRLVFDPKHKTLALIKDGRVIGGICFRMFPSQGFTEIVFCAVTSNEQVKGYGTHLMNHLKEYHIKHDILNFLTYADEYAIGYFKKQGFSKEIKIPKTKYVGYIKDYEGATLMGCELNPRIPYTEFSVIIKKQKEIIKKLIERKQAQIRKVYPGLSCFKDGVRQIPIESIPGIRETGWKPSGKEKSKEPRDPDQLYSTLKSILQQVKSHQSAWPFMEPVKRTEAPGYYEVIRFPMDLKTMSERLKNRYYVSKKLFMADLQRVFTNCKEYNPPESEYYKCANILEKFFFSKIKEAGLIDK
# How it was run: (§1)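 Radiometric acetyltransfer assay. HAT enzyme (10 nM) was preincubated with test compound for 10 min at 25 °C in 50 mM phosphate buffer, pH 7.0, with 0.01% Brij-35. After 30 min at 25 °C, stopped with 6 N formic acid. Spotted on P81 paper, washed 3× in 50 mM NaHCO₃, scintillation counted.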
# Myst3 = Myst3 (Homo sapiens, UniProt Q92794); test: Myst3 HAT inhibition assay; type: biochemical
# Chain of Myst3 (Q92794 whole entry): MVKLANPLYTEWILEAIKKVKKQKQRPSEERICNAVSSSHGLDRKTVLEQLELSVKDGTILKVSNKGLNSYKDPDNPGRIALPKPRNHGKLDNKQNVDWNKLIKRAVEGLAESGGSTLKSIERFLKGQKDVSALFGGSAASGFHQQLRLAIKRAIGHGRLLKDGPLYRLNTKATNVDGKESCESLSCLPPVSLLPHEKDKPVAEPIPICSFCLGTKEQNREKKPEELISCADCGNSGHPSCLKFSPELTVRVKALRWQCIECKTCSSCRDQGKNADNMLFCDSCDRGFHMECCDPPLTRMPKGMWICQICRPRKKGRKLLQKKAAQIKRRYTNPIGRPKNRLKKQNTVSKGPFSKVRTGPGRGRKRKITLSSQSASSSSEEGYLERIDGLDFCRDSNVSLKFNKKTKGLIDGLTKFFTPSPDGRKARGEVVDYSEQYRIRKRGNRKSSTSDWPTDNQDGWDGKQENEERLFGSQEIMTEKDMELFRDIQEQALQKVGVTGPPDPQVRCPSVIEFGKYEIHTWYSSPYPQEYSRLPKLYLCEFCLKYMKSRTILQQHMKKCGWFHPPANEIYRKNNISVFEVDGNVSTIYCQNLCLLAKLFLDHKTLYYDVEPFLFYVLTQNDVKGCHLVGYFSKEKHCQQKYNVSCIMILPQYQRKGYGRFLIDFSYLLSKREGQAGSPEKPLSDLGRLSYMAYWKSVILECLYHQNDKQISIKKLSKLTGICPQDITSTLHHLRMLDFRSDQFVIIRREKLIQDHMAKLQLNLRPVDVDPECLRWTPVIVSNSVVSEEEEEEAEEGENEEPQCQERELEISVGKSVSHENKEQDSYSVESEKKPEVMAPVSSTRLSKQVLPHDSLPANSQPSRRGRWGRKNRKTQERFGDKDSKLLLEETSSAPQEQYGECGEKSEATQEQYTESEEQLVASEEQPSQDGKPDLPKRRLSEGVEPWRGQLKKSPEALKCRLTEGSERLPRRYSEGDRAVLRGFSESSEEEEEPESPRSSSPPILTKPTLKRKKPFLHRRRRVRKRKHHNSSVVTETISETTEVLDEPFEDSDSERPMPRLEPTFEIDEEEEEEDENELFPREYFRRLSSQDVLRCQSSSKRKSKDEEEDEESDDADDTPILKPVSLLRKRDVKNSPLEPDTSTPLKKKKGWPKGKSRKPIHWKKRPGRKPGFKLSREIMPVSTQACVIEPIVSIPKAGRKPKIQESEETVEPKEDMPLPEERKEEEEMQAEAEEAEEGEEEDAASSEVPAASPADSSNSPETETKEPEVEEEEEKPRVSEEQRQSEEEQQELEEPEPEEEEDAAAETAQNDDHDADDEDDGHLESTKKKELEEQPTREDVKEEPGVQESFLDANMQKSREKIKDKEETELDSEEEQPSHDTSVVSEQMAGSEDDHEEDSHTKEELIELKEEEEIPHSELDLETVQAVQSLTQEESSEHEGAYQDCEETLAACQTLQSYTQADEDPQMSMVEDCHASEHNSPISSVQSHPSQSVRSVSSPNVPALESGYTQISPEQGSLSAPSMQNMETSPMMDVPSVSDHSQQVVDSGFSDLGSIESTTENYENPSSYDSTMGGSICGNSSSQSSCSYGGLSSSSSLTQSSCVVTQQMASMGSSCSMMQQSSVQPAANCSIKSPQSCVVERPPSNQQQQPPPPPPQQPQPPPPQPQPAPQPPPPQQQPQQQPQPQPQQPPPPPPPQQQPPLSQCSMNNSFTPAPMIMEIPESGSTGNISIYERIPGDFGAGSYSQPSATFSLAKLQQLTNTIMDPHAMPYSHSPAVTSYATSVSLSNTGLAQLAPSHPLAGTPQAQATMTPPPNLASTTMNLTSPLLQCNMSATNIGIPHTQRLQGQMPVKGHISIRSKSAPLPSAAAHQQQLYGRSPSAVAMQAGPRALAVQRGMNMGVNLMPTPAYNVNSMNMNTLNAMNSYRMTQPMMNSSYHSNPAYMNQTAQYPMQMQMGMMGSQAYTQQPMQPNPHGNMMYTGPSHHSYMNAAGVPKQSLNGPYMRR
# How it was run: as §1
# LSD1 [4] = molecular target: T2, LSD1; test: LSD1 inhibition; type: biochemical
smiles,measurement,setting,value
"CC(=O)NCCOc1cnc(-c2ccc(Br)cc2)c(-c2ccc(Br)cc2)n1 [Compound 10, N-(2-((5,6-bis(4-bromophenyl)pyrazin-2-yl)oxy)ethyl)acetamide hydrochloride]",inhibitory activity against p300 HAT (in words),[1],inactive
Cc1ccc(-c2ncc(OCC3CCNCC3)cc2-c2ccc(CO)cc2)cc1 [Compound 2],IC50,LSD1 [2],> 100 µM
"CNCCOc1cnc(-c2ccc(Br)cc2)c(-c2ccc(Br)cc2)n1 [Compound 9, 2-((5,6-bis(4-bromophenyl)pyrazin-2-yl)oxy)-N-methylethan-1-amine hydrochloride]",inhibitory activity against p300 HAT (in words),[1],weak inhibitors
"NCCCOc1cnc(-c2ccc(Br)cc2)c(-c2ccc(Br)cc2)n1 [Compound 6, 3-((5,6-bis(4-bromophenyl)pyrazin-2-yl)oxy)propan-1-amine hydrochloride]",effect on p300 HAT-histone H4 binding (in words),[3],not significantly inhibited
same,disruption of p300 HAT-histone H4 binding at 100 μM (in words),[3]; 100 μM,did not significantly disrupt the binding
same,acetylation of H3K9 in cells,Kasumi-1 leukemia cells,did not significantly reduce
same,acetylation of H3K18 in cells,Kasumi-1 leukemia cells,did not significantly reduce
same,acetylation of H3K27 in cells,Kasumi-1 leukemia cells,did not significantly reduce
"NCCOc1cnc(-c2ccc(Br)cc2)c(-c2ccc(Br)cc2)n1 [Compound 8, 2-((5,6-bis(4-bromophenyl)pyrazin-2-yl)oxy)ethan-1-amine hydrochloride]",inhibitory activity against p300 HAT (in words),[1],weak inhibitors
"c1ccc(-c2ccc(-c3ncc(OCC4CCNCC4)nc3-c3ccc(-c4ccccn4)cc3)cc2)nc1 [Compound 30, 5-(Piperidin-4-ylmethoxy)-2,3-bis(4-(pyridin-2-yl)phenyl)pyrazine hydrochloride]",inhibition at 10 µM,[1],37 to 39%
N#Cc1ccc(-c2ncc(OCC3CCNCC3)nc2-c2ccc(Br)cc2)cc1 [Compound 23],inhibitory activity against p300 HAT (in words),[1],failed to improve the inhibitory activity
CNC(=O)Nc1ccc2c(c1)CC[C@@]21OC(=O)N(CC(=O)N(Cc2ccc(F)cc2)[C@@H](C)C(F)(F)F)C1=O [Compound A-485],effect on p300 HAT-histone H4 binding (in words),[3],not significantly inhibited; also recorded: did not affect the p300 HAT-histone H4 interaction
same,EC50,MCF-7,> 30 µM
same,EC50,PANC-1,> 30 µM
same,EC50,MDA-PANC-28,> 30 µM
"c1cc(-c2ccc(-c3ncc(OCC4CCNCC4)nc3-c3ccc(-c4ccncc4)cc3)cc2)ccn1 [Compound 31, 5-(Piperidin-4-ylmethoxy)-2,3-bis(4-(pyridin-4-yl)phenyl)pyrazine hydrochloride]",inhibition at 10 µM,[1],37 to 39%
"NCc1ccc(-c2ncc(OCC3CCNCC3)nc2-c2ccc(CN)cc2)cc1 [Compound 27, ((5-(Piperidin-4-ylmethoxy)pyrazine-2,3-diyl)bis(4,1-phenylene))dimethanamine Hydrochloride]",activity enhancement against p300 HAT compared to compound 3,[1]; relative to compound 3,~ 2 fold
same,acetylation of H3K9 in cells,Kasumi-1 leukemia cells,dose-dependently inhibit
same,acetylation of H3K18 in cells,Kasumi-1 leukemia cells,not significantly affected
same,acetylation of H3K27 in cells,Kasumi-1 leukemia cells,dose-dependently inhibit
N#Cc1ccc(-c2nc(OCC3CCNCC3)cnc2-c2ccc(Br)cc2)cc1 [Compound 22],inhibitory activity against p300 HAT (in words),[1],failed to improve the inhibitory activity
Brc1ccc(-c2ncc(OCC3CCNCC3)nc2-c2ccc(Br)cc2)cc1 [Compound 3],effect on p300 HAT-histone H4 binding (in words),[3],can dose-dependently disrupt the binding
same,IC50,LSD1 [2],52.4 µM
"c1ccc(-c2cc(OCC3CCNCC3)cnc2-c2ccccc2)cc1 [Compound 1, 5,6-diphenyl-3-(piperidin-4-ylmethoxy)pyridine]",IC50,LSD1 [2],> 100 µM
"c1cc(-c2ccc(-c3ncc(OCC4CCNCC4)nc3-c3ccc(-c4ccoc4)cc3)cc2)co1 [Compound 29, 2,3-bis(4-(Furan-3-yl)phenyl)-5-(piperidin-4-ylmethoxy)pyrazine hydrochloride]",mode of inhibition against cofactor Ac-CoA,[1]; IC50 versus Ac-CoA 1 - 50 μM,likely non-competitive against the enzyme cofactor Ac-CoA
same,mode of inhibition against substrate histone,[1]; IC50 versus histone peptide 2 - 100 μM,competitive against the substrate histone
same,more activity against p300 HAT than initial lead compound 3,[1]; relative to compound 3,> 4 ×
same,inhibition of PCAF activity at 100 μM (in words),PCAF,did not significantly inhibit
same,inhibition of Myst3 activity at 100 μM (in words),Myst3,did not significantly inhibit
same,inhibition of LSD1 activity at 100 μM (in words),LSD1 [4],did not significantly inhibit
same,effect on p300 HAT-histone H4 binding (in words),[3],can dose-dependently disrupt the binding
same,acetylation of H3K9 in cells,Kasumi-1 leukemia cells,almost depleted
same,acetylation of H3K18 in cells,Kasumi-1 leukemia cells,significantly inhibited
same,acetylation of H3K27 in cells,Kasumi-1 leukemia cells,almost depleted

# Source: article PMC9165588 (European journal of medicinal chemistry, 2022)
